Screening results (PubChem BioAssay)
MEKK2wt PB1 HTS = raises or lowers MEK5 binding to wildtype human MEKK2 PB1 domain; Q9Y2U5; bead flow cytometry, Alexa488-MEK5 binding to MEKK2 WT; actives lie on both sides; binding response (% of control), % at 10 µM; 1.1% of 290,000 active; in the data active = binding response below about 67% or above about 130%
Rce1 inh = yeast Ras-converting enzyme inhibition; 0.27% of 290,000 active; calls only; yeast membranes, quenched prenylated peptide cleavage fluorescence; Q03530;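 active = fall in fluorescence gain of 50% or more versus controls, with final raw signal at or below 3038400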
Target sequence (Q03530 whole entry, looked up): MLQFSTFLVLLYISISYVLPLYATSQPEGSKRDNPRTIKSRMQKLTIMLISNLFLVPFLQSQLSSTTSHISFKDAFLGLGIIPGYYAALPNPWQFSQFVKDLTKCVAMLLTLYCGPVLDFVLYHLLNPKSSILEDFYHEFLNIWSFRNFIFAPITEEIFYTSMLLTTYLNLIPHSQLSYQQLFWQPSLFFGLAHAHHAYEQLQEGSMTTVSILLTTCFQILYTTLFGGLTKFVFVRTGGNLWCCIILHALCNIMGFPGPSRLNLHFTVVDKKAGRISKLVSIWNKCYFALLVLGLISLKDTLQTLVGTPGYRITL
MEKK2 mut-MEK5 = signal of MEK5 binding to mutant human MEKK2 PB1 domain; percent response, % at 10 µM; bead flow cytometry, Alexa488-MEK5 binding to MEKK2 mutant; 0.35% of 290,000 active; AID 1530; in the data active = percent response above about 24%, passing the limit was not always enough
MEKK3 PB1 HTS = raises or lowers MEK5 binding to the human MEKK3 PB1 domain | Q99759 | bead-based flow cytometry, Alexa488-MEK5 binding to MEKK3; actives lie on both sides; 0 = blocked by unlabeled MEK5, 100 = vehicle | binding response (% of control), % at 10 µM | 1.4% of 290,000 active | AID 1529;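 active = binding response more than 3 SD above or below the average of its plate-row segment, actives on both sides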;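 note: Alexa488 bead fluorescence after subtracting the streptavidin-only scavenger bead signal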
UCH37 inh = blocks the human deubiquitinase UCH37 | 0.33% of 330,000 active | AID 588478 | purified proteasome/UCH37, Ub-AMC cleavage fluorescence | inhibition, % (no concentration beside the values);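 active = mean inhibition over replicate wells above about 20%, limit read from the data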
Target sequence (Q9Y5K5 whole entry, looked up): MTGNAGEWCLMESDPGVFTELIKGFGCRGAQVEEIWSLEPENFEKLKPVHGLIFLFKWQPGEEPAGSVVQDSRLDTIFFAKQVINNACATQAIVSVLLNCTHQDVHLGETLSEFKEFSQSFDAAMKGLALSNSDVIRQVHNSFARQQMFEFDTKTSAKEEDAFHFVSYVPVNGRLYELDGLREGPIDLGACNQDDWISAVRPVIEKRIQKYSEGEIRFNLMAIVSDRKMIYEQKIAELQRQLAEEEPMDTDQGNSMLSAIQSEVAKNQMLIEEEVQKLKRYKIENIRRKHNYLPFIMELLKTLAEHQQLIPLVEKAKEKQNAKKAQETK
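System: Proteasome-associated human UCH37 deubiquitinase; Input: 0.15 nM proteasome in added enzyme buffer; Also added: Ub-AMC substrate from 1 µM stock; Incubation: 30 min compound-proteasome preincubation then 25 min substrate reaction, room temperature; Detection: fluorescence, ex 355 nm, em 460 nm; Read-out: % inhibition of Ub-AMC cleavage fluorescence; Benchmarks: no-proteasome and no-compound wells.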
T cell HTS = modulates CD8 T cell binding to vesicles | response (vesicle binding), % at 7 µM | 0.068% of 330,000 active | AID 2052 | 2C CD8+ T cell-vesicle binding, flow cytometry; stronger effect = lower value;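 active = response, share of CD8 T cells binding vesicles, and their 90th percentile fluorescence all below set limits, cut at about 80% in these data, passing the limit was not always enough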;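 note: values below 100% mean blocked vesicle binding to the CD8+ T cells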
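Assay system: 2C TCR transgenic mouse naive CD8+ T cells, MACS-purified | Read-out: CD8+ gate FL2 mean fluorescence as % of same-row positive control | Signal: High-throughput flow cytometry with anti-B7-1 and anti-CD8 staining | Timing: Binding step 1.5 h, 37 °C, antibody labelling 20 min, ice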
MEKK2wt confirm = raises or lowers MEK5 binding to wildtype human MEKK2, retest; shares compounds with MEKK3 PB1 HTS; 2.4% of 5,900 active; bead flow cytometry, Alexa488-MEK5 binding to MEKK2 WT; actives lie on both sides; binding response (% of control), % at 10 µM; in the data active = binding response below about 16% or above about 210%; inactive = in between
MEKK2mut confirm = signal of MEK5 binding to mutant human MEKK2, retest; shares compounds with MEKK3 PB1 HTS; 2% of 5,900 active; percent response, % at 10 µM; bead flow cytometry, Alexa488-MEK5 binding to MEKK2 mutant; in the data active = percent response mostly above about 71%, no sharp cut-off; inactive = mostly below about 38%;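 note: higher means compound restores mutant binding toward wildtype level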
MEKK3 confirm = MEKK3-MEK5 PB1 inhibition, single concentration confirmation; shares compounds with MEKK3 PB1 HTS; binding response (% of control), % at 10 µM; 1.8% of 5,900 active; bead flow cytometry, Alexa488-MEK5 binding to MEKK3; stronger effect = lower value;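 active = binding response below 72% of control, or above a set upper limit, though filed actives all read lower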
Numbers stand for hits; n = inactive; x = no result given; ! = not confirmed by another sample; [ ] = dose if it differs, or a comment. Only some compounds are listed: those with a hit (about 2.5% of all), similar ones and a draw of the others.

SMILES	MEKK2wt PB1 HTS	Rce1 inh	MEKK2 mut-MEK5	MEKK3 PB1 HTS	UCH37 inh	T cell HTS	MEKK2wt confirm	MEKK2mut confirm	MEKK3 confirm
O=c1[nH][nH]c2c(N=Cc3ccccc3O)ccc(F)c12	58.0[inhibitor]	x	n	57.0[inhibitor]	n	x	x	x	x
COc1ccc(CNC(=S)Nc2ccc3nc(N4CCN(C)CC4)cc(C)c3c2)cc1	152	n	n	n	n	n	n	n	n
O=C(Cc1cccs1)N/N=C/C=C\c1ccccc1[N+](=O)[O-]	n	n	n	n	x	n	x	x	x
Cc1ccc(O)c(N=Nc2ccc(S(=O)(=O)N3CCCC3)cc2)c1	n	n	n	132	n	n	n	n	n
Cc1nc(COC(=O)c2ccc(CO)cc2)cs1	0.0[inhibitor]	x	n	0.0[inhibitor]	n	n	n	n	n
CC(CC(=O)Nc1ccccn1)=NNC(=O)c1cccc(C)c1	x	x	x	x	n	x	x	x	x
O=C(NC1CCCCC1)NC1CCN(CC(=O)N2CCOCC2)CC1	2.0[inhibitor]	x	n	2.0[inhibitor]	n	n	n	n	n
Cc1c(CN(C)C)c2c(n1C)C(=O)c1ccc(Br)cc1-2	n	n	n	n	n	n	x	x	x
CC(=O)Cc1nsc(NC(=O)c2ccc(-c3ccc(Cl)cc3Cl)o2)n1	n	n	n	n	n	n	x	x	x
CCS(=O)(=O)Nc1c(C(=O)OC)[nH]c2ccccc12	n	n	n	n	n	n	x	x	x
C(=NNc1ccccn1)c1ccc2c(c1)OCCO2	x	x	x	x	n	x	x	x	x
N=c1scc(-c2ccccc2)n1N=Cc1ccco1	x	x	x	x	n	x	x	x	x
O=C(Nc1cccc(Cl)c1)Nc1cccc(Cl)c1	161	x	n	n	n	n	n	n	n
CN(C)CCCN(C(=O)c1ccc2c(c1)CCCC2)c1nc2cc3c(cc2s1)OCO3	154	n	n	n	n	n	n	n	n
NC(=NOC(=O)c1ccc2c(c1)OCO2)c1cccc([N+](=O)[O-])c1	x	x	x	x	n	x	x	x	x
O=C(N/N=C/c1ccc(OC(=O)c2ccccc2)cc1)c1cccc(O)c1	n	n	n	137	x	n	n	n	n
C/C=C(\C)C(=O)NCCN1C2=NC[C@H](Cc3ccccc3)N2C[C@@H]1Cc1ccc(OC)cc1	153	n	n	n	n	n	n	n	n
c1ccc(-c2ncc3c(ccc4ccccc43)n2)cc1	n	n	n	n	n	n	x	x	x
CC1(c2ccccc2)NC(=O)N(CC(=O)NCCC2=CCCCC2)C1=O (stereo not given)	n	n	n	n	n	n	x	x	x
Cc1ccc2c(-c3csc(N)n3)c[nH]c2c1	n	n	n	n	x	n	x	x	x
COC(=O)NN=Cc1ccc(-c2ccc(C)c(Cl)c2)o1	x	x	x	x	n	x	x	x	x
CCCc1nc2ccccc2c(=O)n1N=Cc1ccc(O)cc1	x	x	x	x	n	x	x	x	x
N=c1n(Cc2ccc(Cl)cc2)c2ccccc2n1CC(O)COc1ccccc1 (stereo not given)	142	n	n	n	n	n	n	n	n
c1ccc2[nH]c(-c3ccncc3)nc2c1	46.0![inhibitor]	n	n	42.0![inhibitor]	n	n	n	n	n
COc1ccc(NC(=O)C(=O)NN=Cc2cc(C)n(-c3cccc(Cl)c3Cl)c2C)c(OC)c1	x	x	x	x	n	x	x	x	x
SMILES	MEKK2wt PB1 HTS	Rce1 inh	MEKK2 mut-MEK5	MEKK3 PB1 HTS	UCH37 inh	T cell HTS	MEKK2wt confirm	MEKK2mut confirm	MEKK3 confirm
Cc1ccc2sc(N(CCCN(C)C)C(=O)c3nc4ccccc4s3)nc2c1C	144	n	n	n	n	n	n	n	n
CCCCCCCOC(=O)C[N+](C)(C)CCOC1CC2CCC1(C)C2(C)C (stereo not given)	163.0	x	n	n	n	x	n	n	n
CSc1ncc(Cl)c(C(=O)Nc2cccc3ccccc23)n1	n	x	n	128	x	n	n	n	n
CN(C)CCCN(C(=O)CCS(=O)(=O)c1ccccc1)c1nc2cc3c(cc2s1)OCO3	n	n	n	n	n	n	x	x	x
CCN1CCN(c2cc(C)c3cc(NC(=S)N4CCN(c5ccccc5F)CC4)ccc3n2)CC1	148.0	n	n	n	n	n	n	n	n
CC1(C)CC(=O)c2cnc(NCc3ccco3)nc2C1	n	x	n	n	n	n	x	x	x
Cc1nc(NS(=O)(=O)c2ccccc2)sc1C(=O)NN=Cc1ccccc1	x	x	x	x	n	x	x	x	x
CCOc1cc(/C=N\NC(=O)c2ccc(C)nc2)cc([N+](=O)[O-])c1O	n	n	n	n	x	n	x	x	x
CN(Cc1ccccc1)CC(O)COc1ccc(CNCCc2cccnc2)cc1 (stereo not given)	187.0	n	63.0	n	n	n	n	n	n
O=C(Nc1ccccc1C(=O)N1CCOCC1)C1CCCO1 (stereo not given)	-1.0[inhibitor]	n	n	1.0[inhibitor]	n	n	n	n	n
COc1ccc(NC(=O)COC(=O)CNS(=O)(=O)c2ccc(F)c(F)c2F)cc1OC	n	n	n	135	n	n	n	n	n
CC(C)(C)c1cc[n+](/C(C(=S)NC2CC2)=C(/[O-])c2ccc(Cl)s2)cc1	n	n	n	81.0[inhibitor]	n	n	n	n	n
CC(C)[C@H](NC(=O)NC1CCCC1)C(=O)O	n	n	n	n	n	n	x	x	x
Cc1ccc2[nH]c(=O)c(CN(Cc3cccnc3)Cc3nnnn3CCN3CCOCC3)cc2c1	2.0[inhibitor]	n	n	2.0[inhibitor]	n	n	n	n	n
COC(=O)C1=C(C)NC(=O)NC1c1ccc(-c2ccc(Cl)cc2)o1 (stereo not given)	4.0[inhibitor]	n	n	n	x	n	n	n	n
C=C(C)CNC(=S)NN=Cc1ccc2c(c1)OCO2	x	x	x	x	n	x	x	x	x
COC(=O)c1ccc(CNC(=O)COC(=O)C23CC4CC(CC(C4)C2)C3)cc1	n	n	n	75[inhibitor]	n	n	n	n	n
O=C(CSc1nc2ccccc2n1Cc1ccc(Cl)cc1)NN=Cc1ccc(C(=O)O)cc1	x	x	x	x	n	x	x	x	x
O=C(NCc1csc2ccccc12)Nc1cc(Cl)cc(Cl)c1	138.0	n	n	n	n	n	n	n	n
S=C(Nc1cccc(Cl)c1)N(CCCN1CCCC1)Cc1cccn1Cc1ccc(Cl)cc1	262	n	n	n	n	n	221	n	n
O=C(CSc1nc2ccccc2n1Cc1ccccc1)NN=Cc1ccccc1C(=O)O	x	x	x	x	n	x	x	x	x
